# HTR2A ag – mouse HTR2A agonism via beta-arrestin recruitment; P35363; CHO-K1 mHTR2A beta-arrestin complementation, luminescence; percent of 30 µM serotonin response; activation, % at 7.6 µM; 360,000 compounds, 0.66% hits; AID 624169;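 active means activation above a run cutoff, the mean activation of all tested compounds plus 3 SD, cut at about 14% in these data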;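 further: 0% = plate median of compound wells and 100% = 30 µM serotonin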
# TAAR1 antagonist – human TAAR1 antagonism | Q96RJ0 | CHO RD-HGA16 TAAR1, Fluo-8 calcium fluorescence, antagonist | inhibition, % at 3 µM | 360,000 compounds, 1.5% hits | AID 624466;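 active means inhibition above a per-plate cutoff, the mean inhibition of test compounds on that plate plus 3 SD, cut at about 49% in these data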;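 further: 0% = DMSO plus EC80 beta-PEA response and 100% = DMSO alone without agonist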
#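 Assay system: RD-HGA16 CHO cells with stable hTAAR1 and Gα16 / Reagent: EC80 β-phenethylamine stimulus / Doses: 3 µM, single point / Timing: dye loading 75 min at 37 °C, then 30 min room temperature / Measured by: Fluo-8 intracellular calcium dye fluorescence, real-time kinetic reads / Controls: vehicle wells and EC80 agonist wells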
# TAAR1 ag – agonists of human TAAR1 | Q96RJ0 | activation, % at 3 µM | 360,000 compounds, 0.99% hits | CHO RD-HGA16 TAAR1, Fluo-8 calcium fluorescence; vehicle wells 0%, saturating PEA agonist 100%;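 active means activation above the mean activation of all test compounds in the run plus 3 SD, cut at about 38% in these data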
#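 test system = CHO RD-HGA16 cells carrying human TAAR1 plus Gα16 | schedule = 17-24 h seeding, 75 min 37 °C dye, 30 min RT | compound dosing = 3 µM single concentration | control set = DMSO and PEA EC100 | replicates = n 1 | signal = Fluo-8 fluorescence, 5 s baseline then 140 s kinetic read | measure = percent activation vs PEA EC100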
# M1 PAM – human CHRM1 positive allosteric modulation; P11229; CHO-K1 hM1, Fluo-8 calcium fluorescence, ACh EC20; 0% = ACh EC20, 100% = maximal ACh; activation, % at 3 µM; 360,000 compounds, 0.088% hits; AID 588819; in the data active means activation above about 19%, passing the limit was not always enough
# Target sequence (P11229 whole entry, looked up): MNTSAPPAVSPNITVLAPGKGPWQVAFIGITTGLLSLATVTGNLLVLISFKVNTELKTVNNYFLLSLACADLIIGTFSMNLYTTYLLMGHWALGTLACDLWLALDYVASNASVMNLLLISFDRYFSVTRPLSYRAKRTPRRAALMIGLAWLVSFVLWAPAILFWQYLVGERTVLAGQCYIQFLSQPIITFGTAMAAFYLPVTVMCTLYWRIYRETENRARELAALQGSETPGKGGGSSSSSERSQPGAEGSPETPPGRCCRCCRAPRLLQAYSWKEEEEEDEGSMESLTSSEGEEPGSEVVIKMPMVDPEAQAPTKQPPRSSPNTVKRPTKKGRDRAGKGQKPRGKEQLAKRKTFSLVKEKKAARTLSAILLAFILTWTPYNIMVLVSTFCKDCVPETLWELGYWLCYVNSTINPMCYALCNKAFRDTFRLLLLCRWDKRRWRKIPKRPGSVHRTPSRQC
# M1 ag – agonists of human M1 muscarinic receptor. P11229. CHO-K1 hM1, Fluo-8 calcium fluorescence, agonist mode; 0% DMSO, 100% acetylcholine EC100. activation, % at 3 µM. 360,000 compounds, 0.33% hits. AID 588814;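 active means activation above the run's mean compound activation plus 3 SD, cut at about 16% in these data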;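 further: peak over basal fluorescence ratio within a 140 s kinetic read after compound addition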
# CHRM1 antagonist – blocks human M1 muscarinic receptor | CHO-K1 hM1, Fluo-8 calcium fluorescence, ACh EC80 antagonist | inhibition, % at 3 µM | 360,000 compounds, 1.3% hits | AID 588852;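 active means percent inhibition above its own plate's cutoff, namely the mean of that plate's compound wells plus 3 SD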;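 further: peak over basal fluorescence ratio during 140 s after agonist addition; 0% = ACh EC80 plus DMSO and 100% = DMSO alone without agonist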
# * = called active by the depositor; · = no result shown. Hits are enriched below; roughly 3.9% of the tested compounds scored in any of these assays.
SMILES,HTR2A ag,TAAR1 antagonist,TAAR1 ag,M1 PAM,M1 ag,CHRM1 antagonist
NC(=O)COC(=O)C1c2ccccc2Oc2ccccc21,-7,-18,3,4,-5,-1
COc1ccccc1NC(=O)c1ccccc1C(=O)N(C)Cc1ccccc1,6,-5,2,6,-2,-12
COc1ccc(C2=Nc3ccccc3NC(=O)C2N(CCc2ccccc2)C(=O)c2cccs2)cc1 (stereo not drawn),-6,35,44*,-8,-4,-7
C[C@@H]1Cc2[nH][nH]c(=O)c2[C@H](c2ccc(Cl)cc2)O1,0,0,3,·,·,·
Cc1ccc(NC(=O)COc2cccc(C)c2C)cc1S(=O)(=O)N1CCCCCC1,-7,24,-1,-8,-2,15
CCc1ccc(CN2CCC(Oc3ccc(C(=O)N4CCCC4)cc3)CC2)cc1,-5,-22,0,-24,-6,82*
CNS(=O)(=O)c1cnccc1N1CCN(C)CC1,1,5,2,6,-12,-5
Cc1cccc(Oc2ccc(NC(=O)C3=CC=CN4CCS(=O)(=O)N=C34)cc2)c1,7,44,24,6,-1,-1
OC(CNc1nc(-c2cccnc2)nc2ccccc12)c1ccccc1 (stereo not drawn),0,49*,13,-8,-8,11
CC(C)Cn1c(N)c(C(=O)COC(=O)CCNS(=O)(=O)c2ccccc2)c(=O)n(C)c1=O,-3,51*,11,-10,-1,-3
COc1ccc(NS(=O)(=O)c2cccc(C(=O)NCC(c3ccccc3OC)N3CCCC3)c2)cc1 (stereo not drawn),-1,-30,10,-25,-6,82*
COc1ccc(N2CC(C(=O)Nc3c4c(nn3-c3ccccc3)CS(=O)(=O)C4)CC2=O)cc1 (stereo not drawn),3,-9,0,1,1,12
COc1cc(OC)cc(C(=O)Nc2ccc(C(=O)Nc3ccccc3OC)cc2)c1,-1,56*,11,-9,-4,7
O=C(NCc1ccccn1)c1cc(-c2ccccc2)nc2ccccc12,2,-5,0,9,-1,-9
O=[N+]([O-])c1ccc(-c2cnc(SCc3ccccc3Cl)[nH]2)cc1,-13,52*,1,-8,-1,22
O=C(Nc1ccc(NS(=O)(=O)c2ccccc2)c(Cl)c1)c1ccccc1,-11,5,2,-8,-1,14
CCNC(=O)c1cc2c(c(-c3cccc(-c4ccccc4F)c3)n1)[C@@H](CCO)N(C(=O)CC1CC1)C2,-7,6,3,·,·,·
CS(=O)(=O)NCCNc1ccc(Cl)cc1[N+](=O)[O-],1,-1,2,-20,-5,23*
Cc1nc2ccc(NC(=O)c3ccc(Cl)c(S(=O)(=O)N(C)c4ccccc4)c3)cc2s1,2,51*,13,-13,-4,25
CCC1CCCCN1CCCCOc1cccc(Cl)c1 (stereo not drawn),-15,-14,5,-20,-8,18
CCN=C1SC(C(=O)Nc2cccc(C)c2)CC(=O)N1CC (stereo not drawn),0,63*,18,-10,3,33*
CC1CCCN(S(=O)(=O)c2cc3c4c(c2)C(C)C(=O)N4CCC3)C1 (stereo not drawn),0,-15,3,2,-3,1
N/C(=N\N=C\c1ccc(Br)o1)c1nonc1N,6,10,0,14,-3,-21
C[C@H](NC(=O)c1ccc(C(C)(C)C)cc1)C(=O)N1CCN(C/C=C/c2ccccc2)CC1,-12,-9,6,-16,38*,46*
CS(=O)(=O)N1CCN(c2ccccc2NC(=S)NC(=O)c2cccs2)CC1,0,47,15,10,-3,-3
SMILES,HTR2A ag,TAAR1 antagonist,TAAR1 ag,M1 PAM,M1 ag,CHRM1 antagonist
Nc1[nH]c(C(=O)c2ccccc2)c(-c2ccc3ccccc3c2)c1C(=O)NCc1ccc(F)cc1,·,-32,5,·,·,·
O=C(COC(=O)CCc1nc2ccccc2c(=O)[nH]1)Nc1ccccc1OC(F)F,6,17,-1,24*,5,-15
CCOC(=O)C1CCN(C(=O)COC(=O)/C=C/c2cccc(OC)c2OC)CC1,2,4,14,14,19*,-9
CC(C)CC1C(=O)N(Cc2cn(CCC3OCCO3)nn2)CCS(=O)(=O)N1Cc1ccc(-c2cccc(N(C)C)c2)cc1 (stereo not drawn),1,52*,19,-1,-2,6
COC(=O)c1cc(=O)n(-c2ccc(C(F)(F)F)cc2)[nH]1,-5,-12,2,7,-2,-16
COc1ccc(C(=O)Nc2ccc(S(=O)(=O)Nc3nccnc3OC)cc2)cc1,2,-8,3,11,-3,-17
COc1ccc(C2=CC(c3ccc(F)cc3)n3nnnc3N2)cc1 (stereo not drawn),2,1,6,4,-5,-1
COc1ccc(C2CC(=O)Oc3c(C(C)C)ccc(C)c32)cc1 (stereo not drawn),-1,35,26,12,18*,-14
CN1CCC(OC(c2ccccc2)c2ccccc2)CC1,-6,-8,2,-26,-8,100*
CC(C)Cn1c(N)c(C(=O)COC(=O)c2ccc(Cl)cc2)c(=O)n(C)c1=O,-1,-40,10,-4,-4,0
Cc1c(C(=O)NCc2ccc3c(c2)OCO3)oc2ccc(S(=O)(=O)N3CCCC3)cc12,-3,34,22,-7,-2,18
CCOc1ccc(NC(=O)NCCCn2c(C)nc3cc(C)c(C)cc32)cc1,-1,7,4,-21,-3,46*
COc1ccccc1CC(=O)O/N=C(\N)Cc1cccc2ccccc12,-4,41,75*,-5,-6,2
COc1cccc(N2C(=O)C3CCCN3C2c2cccs2)c1 (stereo not drawn),-2,-7,-1,7,18*,-6
CC(C)NC(=O)c1sc(=S)n2c1[nH]c(=O)c1ccc(C(=O)NCCc3ccc(Cl)cc3)cc12,-4,3,1,20,2,-4
C[N+]1(CCCOC(=O)C2(c3ccccc3)CCCC2)CCOCC1,1,2,3,-23,-9,100*
CCN(CC(=O)NCc1ccc(Cl)cc1)C(=O)c1ccc(S(=O)(=O)N(C)C)cc1,3,-18,1,8,-7,-2
CCO[C@@H]1OC(C(=O)O)=C[C@H](c2cn(C(C)=O)c3ccccc23)[C@H]1CCCO,1,0,14,4,-2,2
